Measured values reported in article PMC9583317 (ACS Omega, 2022).
Numbered stars: 1 amine (or outer) side, 2 acyl side, 3 side chain; on linkers, the order of the positions; unused ones are H or OH. Square brackets hold non-standard residues; d marks the D form. Peptide text beside a SMILES is read from it. X1 = O=C(C(=Cc1ccccc1)N[*:1])[*:2]

Key:
Proteinase K = Proteinase K (Parengyodontium album, UniProt P06873); assay: Proteolytic stability with proteinase K; assay type: in vitro ADME; details: 6 h, room temperature
Outline: (§1)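 Self-assembled peptide nanoparticles were exposed to proteinase K or trypsin for 6 h at room temperature with constant low-rpm stirring. Degradation was assessed by reverse-phase HPLC on a C-18 column. Morphological change of enzyme-treated particles was imaged by TEM.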

trypsin = assay: Proteolytic stability with trypsin; assay type: in vitro ADME; details: 6 h, room temperature
Outline: as §1

Red blood cells (RBCs) = assay: In vitro hemolysis; assay type: cell-based; details: human RBC suspension, 39 to 773 μM, 37 °C, 3 h, absorbance 540 nm
Outline: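 Human blood collected in 10% citrate-phosphate-dextrose. RBCs pelleted at 1500g, 10 min, 25 °C, and washed 3–5 times in PBS. A 10% (v/v) packed-RBC suspension was mixed 1:1 with peptide nanoparticles (39–773 μM) or the siRNA nanocomplex (70–280 nM). Incubated 3 h at 37 °C, then re-spun. Released hemoglobin read in supernatant at 540 nm. PBS and 0.2% Triton X-100 served as controls.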

[1] = ref [31]; cited from earlier work

Sequence of Proteinase K (P06873 106-384): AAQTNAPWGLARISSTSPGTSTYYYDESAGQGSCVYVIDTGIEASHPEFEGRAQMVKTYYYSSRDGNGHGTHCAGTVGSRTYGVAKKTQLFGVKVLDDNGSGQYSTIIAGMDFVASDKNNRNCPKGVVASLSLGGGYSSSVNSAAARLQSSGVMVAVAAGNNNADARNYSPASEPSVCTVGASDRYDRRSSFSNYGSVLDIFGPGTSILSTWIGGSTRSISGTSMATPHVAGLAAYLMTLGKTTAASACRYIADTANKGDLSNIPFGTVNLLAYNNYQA

| Compound | morphological change after proteinase K (TEM) (Proteinase K) | stability to trypsin compared with natural analogue RFRGD (trypsin; RP-HPLC C-18, RFRGD NPs in PBS (Fig S2b)) | morphological change after trypsin (TEM) (trypsin; TEM) | proteolytic stability to trypsin (RP-HPLC) (trypsin; constant stirring, RP-HPLC C-18) | hemolysis (Red blood cells (RBCs)) | size of nanospheres [1] |
| --- | --- | --- | --- | --- | --- | --- |
| N=C(N)NCCC[C@H](NC(=O)C(=Cc1ccccc1)NC(=O)[C@@H](N)CCCNC(=N)N)C(=O)NCC(=O)N[C@@H](CC(=O)O)C(N)=O [RΔFRGD] (H-R[X1]RGD-NH2) | no changes in morphological structures | significantly more stable | no changes in morphological structures | observable degradation | less than 5% |  |
| arginine-α,β-dehydrophenylalanine [RΔF] |  |  |  |  |  | 60–80 nm |
